SMILES strings stand for the structures. Activity calls are given as the source filed them. No cut-off for these calls is given here.

For assay [1], the system named is Salmonella typhimurium. Kind of assay: Antibiofilm activity against Salmonella typhimurium ATCC 14028 assessed as inhibition of biofilm formation incubated for 24 hrs by crystal violet staining based spectrophotometry. Type of assay: functional, organism-based, Salmonella enterica subsp. enterica serovar Typhimurium. The following applies: Salmonella enterica, ATCC 14028, 24 h. The procedure, abridged:
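LB overnight cultures (37 °C) set to OD600 0.8, diluted 1:100 into TSB diluted 1:20 in water. Compound at 0.2–100 μM or DMSO added at inoculation. Grown 24 h at 30 °C with nutation, washed, heat-fixed (60 °C, 1 h), stained with crystal violet, dye solubilized in acetic acid, read at 570 nm. IC50 from variable-slope fit of % biofilm vs log concentration. Mean ± SD of three biological replicates.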

Assay [2] relates to Salmonella typhimurium. The experiment in a line: Antibiofilm activity against Salmonella typhimurium ATCC 14028 assessed as biofilm dispersal effect incubated for 24 hrs by crystal violet staining based spectrophotometry. In kind it is functional, organism-based, Salmonella enterica subsp. enterica serovar Typhimurium. The following applies: Salmonella enterica, ATCC 14028, 24 h. In outline: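 Biofilms grown 24 h at 30 °C with nutation in TSB diluted 1:20, from 1:100-diluted LB overnight cultures set to OD600 0.8. Crystal violet staining, acetic acid solubilization, 570 nm read-out. EC50 from variable-slope fit of % biofilm remaining vs log concentration. Mean ± SD of three biological replicates.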

The subject of assay [3] is Salmonella typhimurium. The experiment in a line: Antibacterial activity against Salmonella typhimurium ATCC 14028 assessed as bacterial growth inhibition at >=12.5 uM. In kind it is functional, organism-based. The following applies: Salmonella enterica subsp. enterica serovar Typhimurium.
For assay [4], the system named is Salmonella typhimurium. The experiment in a line: Antibacterial activity against Salmonella typhimurium ATCC 14028 infected in 129X1/SvJ NRAMP +/+ mouse gallstone model assessed as log reduction in bacterial burden in gallblader at 5 mg/kg/day, ip administered for 5 to 15 consecutive days of post infection and measured on day 15 in presence of 1 mg/kg/day ciprofloxacin. In kind it is functional, Salmonella enterica subsp. enterica serovar Typhimurium. The following applies: time 10 day. The procedure, abridged:
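129X1/SvJ NRAMP+/+ mice given a lithogenic diet (chow plus 1% cholesterol, 0.5% cholic acid) for 8 weeks. Infected i.p. with ~10^3 CFU in 200 μL PBS. Treated daily i.p. on days 5–15 post-infection; vehicle 5% DMSO in PBS. Day 15: gallbladder, liver and spleen homogenized in 1 mL PBS, serially diluted and plated on LB agar (37 °C, 16 h) for CFU counts. One-way ANOVA with Tukey correction.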

Assay [5] deals with Salmonella typhimurium. The experiment in a line: Antibacterial activity against Salmonella typhimurium ATCC 14028 assessed as bacterial growth inhibition at >=100 uM. In kind it is functional, organism-based. The following applies: Salmonella enterica subsp. enterica serovar Typhimurium.
Assay [6] has as its system Salmonella typhimurium. The experiment in a line: Antibacterial activity against Salmonella typhimurium ATCC 14028 assessed as bacterial growth inhibition at >= 50 uM. Type of assay: functional, organism-based. To be noted: Salmonella enterica subsp. enterica serovar Typhimurium.

One may read the IC50 as the concentration that gives 50% inhibition. For orientation: EC50 means the concentration that produces a half-maximal response. As to `CN(Cc1ccsc1)CC1CCN(CCc2ccc(Cl)cc2Cl)CC1`, the IC50 in assay [1] came out at 2.5 µM. Further, the EC50 in assay [2] was 22 µM.
Regarding `CN(Cc1ccsc1)CC1CCN(CCCc2ccccc2)CC1`, the IC50 in assay [1] is 78.1 µM. Further, the EC50 in assay [2] was above 12000 µM.
For `CN(Cc1ccsc1)CC1CCN(Cc2ccc(Cl)c(Cl)c2)CC1` the same measures were 3.9 µM and 55 µM.
Consider `CN(Cc1ccsc1)CC1CCN(CCc2ccc(-c3ccccc3)cc2)CC1`, for which, in assay [3], the “growth inhibition (GI)” value is “Active”. Moreover, the “log(activity)” value in assay [4] was determined as 3.5.
Regarding `CNCC1CCN(CCc2ccccc2F)CC1`, the “growth inhibition (GI)” value in assay [5] is “Active”.
With `CN(Cc1ccsc1)CC1CCN(CCc2ccc(Cl)cc2)CC1`, in assay [1], the IC50 was found to be 3 µM. Further, the EC50 in assay [2] came out at 69 µM.
For `CN(Cc1ccsc1)CC1CCN(CCc2cccc(I)c2)CC1` the same measures were 4 µM and 44 µM.
The like results for `CN(Cc1ccsc1)CC1CCN(Cc2cccc(Cl)c2)CC1` were, in that order, 5.2 µM and 299 µM.
For the compound `CN(Cc1ccsc1)CC1CCN(CCc2cccc(Cl)c2)CC1`, in assay [1], the IC50 was 2 µM. The EC50 in assay [2] was 135 µM. The “growth inhibition (GI)” value in assay [5] is “Active”.
Take `CN(Cc1ccsc1)CC1CCN(CCc2ccccc2C(F)(F)F)CC1`: the IC50 in assay [1] worked out at 12.7 µM. In assay [2], the EC50 was 60 µM.
For `CN(Cc1ccsc1)CC1CCN(CCc2ccccc2Cl)CC1` the same measures were 6 µM and 232 µM.
For `CN(Cc1ccsc1)CC1CCN(Cc2cccc(Cl)c2Cl)CC1` the same measures were 2.7 µM and 70 µM.
Turning to `CC(C)c1ccc(CCN2CCC(CN(C)Cc3ccsc3)CC2)cc1`, in assay [3], the “growth inhibition (GI)” value is “Active”. The IC50 in assay [1] was 2.3 µM. In addition, the EC50 in assay [2] came out at 123 µM.
For `CN(Cc1ccsc1)CC1CCN(Cc2ccccc2Br)CC1`, the IC50 in assay [1] worked out at 4.9 µM. Besides, the EC50 in assay [2] was 79 µM.
In the case of `CN(Cc1ccsc1)CC1CCN(Cc2cccc(F)c2F)CC1`, in assay [1], the IC50 came out at 146 µM. In assay [2], the EC50 was determined as 870 µM. The “growth inhibition (GI)” value in assay [5] was “Active”.
For `CN(Cc1ccsc1)CC1CCN(CCc2ccccc2I)CC1`, in assay [1], the IC50 is 4.3 µM. The “growth inhibition (GI)” value in assay [6] is “Active”. In addition, the EC50 in assay [2] stood at 60 µM.
Regarding `CN(Cc1ccsc1)CC1CCN(Cc2ccc(F)c(F)c2)CC1`, the half-maximal inhibitory concentration (IC50) in assay [1] turned out to be 7.2 µM. The EC50 in assay [2] stood at 3800 µM.
The like results for `CN(Cc1ccsc1)CC1CCN(Cc2ccccc2)CC1` were, in that order, 26.7 µM and above 12000 µM.
The like results for `CN(Cc1ccsc1)CC1CCN(Cc2cc(F)cc(F)c2)CC1` were, in that order, 14.2 µM and above 12000 µM.
As for `CN(Cc1ccsc1)CC1CCN(CCc2cccc(Cl)c2Cl)CC1`, the “log(activity)” value in assay [4] stood at 1.5.
Regarding `CN(Cc1ccsc1)CC1CCN(Cc2ccccc2Cl)CC1`, the IC50 in assay [1] was found to be 2.7 µM. In addition, in assay [2], the EC50 is 1810 µM.
For the compound `Cc1ccccc1CN1CCC(CN(C)Cc2ccsc2)CC1`, in assay [1], the IC50 came to 6.3 µM. In addition, the EC50 in assay [2] was found to be 247 µM.
Consider `CN(Cc1ccsc1)CC1CCN(Cc2cccc(I)c2)CC1`, for which the IC50 in assay [1] was 10 µM. In assay [2], the EC50 came out at 92 µM.
For `CN(Cc1ccsc1)CC1CCN(Cc2cccc(F)c2)CC1` the same measures were 8.7 µM and 1050 µM.
For `CN(Cc1ccsc1)CC1CCN(Cc2ccc(F)cc2)CC1` the same measures were 12.9 µM and 443 µM.
For `CN(Cc1ccsc1)CC1CCN(Cc2ccccc2I)CC1` the same measures were 5.4 µM and 79 µM.
Consider `COc1ccccc1CCN1CCC(CN(C)Cc2ccsc2)CC1`, for which, in assay [1], the IC50 was determined as 16.9 µM. In addition, the EC50 in assay [2] worked out at 11800 µM.
For the compound `CN(Cc1ccsc1)CC1CCN(CCc2cc(Cl)cc(Cl)c2)CC1`, the IC50 in assay [1] was determined as 1.6 µM. Moreover, the “growth inhibition (GI)” value in assay [6] is “Active”. In assay [2], the EC50 is 45 µM.
